Data: the M2OR odorant receptor database

The molecules below were run against T1, OR2C1 (Homo sapiens) (UniProt O95371). Settings: stereoisomer not certain.
T1 sequence (whole entry): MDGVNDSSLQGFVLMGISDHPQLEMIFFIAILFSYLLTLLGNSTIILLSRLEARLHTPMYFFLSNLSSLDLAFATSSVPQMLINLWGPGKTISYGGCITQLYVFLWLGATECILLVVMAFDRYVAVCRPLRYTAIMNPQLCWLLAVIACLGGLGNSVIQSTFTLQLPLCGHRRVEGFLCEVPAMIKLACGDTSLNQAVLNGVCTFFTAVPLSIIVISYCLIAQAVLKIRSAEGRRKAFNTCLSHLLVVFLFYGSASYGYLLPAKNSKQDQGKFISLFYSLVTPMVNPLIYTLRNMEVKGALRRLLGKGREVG
In short: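 Each receptor–molecule pair is labelled responsive or non-responsive (inactive) according to whether the original authors judged the measured signal statistically different from baseline. The data were taken from the main text and supplementary material of published papers and checked for typos and inconsistencies. Assay methods differed by source, with transient luciferase assays in mammalian cell lines being common.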
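Note: active if original authors judged signal statistically different from baseline.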

Structure (SMILES) | odorant receptor agonist call
CCC(C(=O)O)c1ccccc1 (stereo not drawn) | inactive
CCCCCCCCCO | inactive
CC(=O)OCC=C(C)C | inactive
C=CCOC(=O)CCCCCC | inactive
CCCCC(=O)CC | inactive
CCCCCCO | inactive
C=C(C)C1CCC(C)C(=O)C1 (stereo not drawn) | inactive
c1ccccc1 | inactive
CCCCCCC(=O)[O-].[H+] | inactive
CCCCCCOC(C)=O | inactive
CCCCCCCO | inactive
CCOC(=O)C(C)C | inactive
CCCCCCCCS | active
CCCCOC=O | inactive
CCCCCCCCCCO | inactive
O=C1Cc2ccccc2O1 | inactive
CCC(=O)O | inactive
COc1cc(C(=O)O)ccc1O | inactive
CCCC(C)=O | inactive
CC(C)=CCCC(C)CCO (stereo not drawn) | inactive
CC12CCC(CC1=O)C2(C)C (stereo not drawn) | inactive
CCCCCCCC(=O)[O-].[H+] | inactive
CCCCCC=O | inactive
CCCCC(C)=O | inactive
CCCCCCCCCS | active
CCCCC(=O)O | inactive
CCCCCC1=C(C)CCC1=O | inactive
CCCCCCCCO | inactive
